Experimental data: ChEMBL document CHEMBL3611968, “Reengineered tricyclic anti-cancer agents” (Bioorg Med Chem, 2015)
The source made the active and inactive calls. No cut-off for these calls is given here.

These molecules were tested on NCI-H1650 (assay: Cytotoxicity against human NCI-H1650 cells assessed as growth inhibition after 48 hrs by MTT assay). Conditions: not given.
Assay type: functional
In short: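 H1650 cells were exposed to drug for 48 h at five concentrations bracketing 1–40 μM in 10 μM steps, with MTT read-out. GI50 is given only where the data form a sigmoidal dose response.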
`CC(C)S(=O)(=O)NCCCN1c2ccccc2CCc2ccc(Cl)cc21` was tested, and the GI50 was “inactive”.
With `O=S(=O)(NCCCN1c2ccccc2CCc2cncnc21)c1ccc(Cl)cc1` the GI50 was “inactive”.
For `CN(CCCN1c2ccccc2CCc2ccc(Cl)cc21)S(=O)(=O)c1ccc(C(F)(F)F)cc1`, the GI50 was “inactive”.
In the case of `O=S(=O)(NCCCCN1c2ccccc2CCc2ccc(Cl)cc21)c1ccc(C(F)(F)F)cc1`, the GI50 was “inactive”.
`O=C(NCCCN1c2ccccc2CCc2ccc(Cl)cc21)NS(=O)(=O)c1ccc(OC(F)(F)F)cc1` was tested, and the GI50 was “inactive”.
`O=S(=O)(c1ccc(OC(F)(F)F)cc1)N1CCCCC1CCN1c2ccccc2CCc2ccccc21` (stereo not drawn) was tested, and the GI50 was “inactive”.
In the case of `O=S(=O)(c1ccc(OC(F)(F)F)cc1)N1CCC(=C2c3ccccc3CCc3ccccc32)CC1`, the GI50 was “inactive”.
With `O=S(=O)(c1ccc(OC(F)(F)F)cc1)N1CCCCC1CCN1c2ccccc2Sc2ccc(Cl)cc21` (stereo not drawn) the GI50 was “inactive”.
`COC(=O)NCCN1c2ccccc2Sc2ccc(Cl)cc21` was tested, and the GI50 was “inactive”.
`O=S(=O)(c1ccc(Cl)cc1)N1CCC(=C2c3ccccc3CCc3ccccc32)CC1` was tested, and the GI50 was “inactive”.
In the case of `CN(CCN1c2ccccc2Sc2ccc(Cl)cc21)S(=O)(=O)c1ccc(Cl)cc1`, the GI50 was “inactive”.
For `O=S(=O)(NCCCN1c2ccccc2CCc2ccccc21)c1ccc2c(c1)OCO2`, the GI50 was “inactive”.
`O=S(=O)(NCCCN1CCCCc2ccccc21)c1ccc(OC(F)(F)F)cc1` was tested, and the GI50 was “inactive”.
For `CN(CCCN1c2ccccc2Sc2ccc(Cl)cc21)S(=O)(=O)c1ccc(Cl)cc1`, the GI50 was “inactive”.
`O=S(=O)(c1ccc(Cl)cc1)N1CCCCC1CCN1c2ccccc2Sc2ccc(Cl)cc21` (stereo not drawn) was tested, and the GI50 was “inactive”.
`O=S(=O)(NCCCN1c2ccccc2CCc2ccc(Cl)cc21)c1ccc(Cl)cc1Cl` was tested, and the GI50 was “inactive”.
For `O=S(=O)(NCCCN1c2ccccc2CCc2ccccc21)N1CCOCC1`, the GI50 was “inactive”.
For `O=C(NCCCN1c2ccccc2CCc2ccc(Cl)cc21)c1ccccc1`, the GI50 was “inactive”.
`COc1ccc(OC(=O)NCCCN2c3ccccc3Sc3ccc(Cl)cc32)cc1` was tested, and the GI50 was “inactive”.
For `O=S(=O)(NCCCN1CCCCc2ccccc21)c1ccc(Cl)cc1`, the GI50 was “inactive”.
`O=S(=O)(NCCCCN1c2ccccc2CCc2ccc(Cl)cc21)c1ccc(Cl)cc1` was tested, and the GI50 was “inactive”.
For `CCCN1c2ccccc2Sc2ccc(Cl)cc21`, the GI50 was “inactive”.
For `CN(C)S(=O)(=O)NCCCN1c2ccccc2CCc2ccccc21`, the GI50 was “inactive”.
In the case of `CN(CCN1c2ccccc2CCc2ccc(Cl)cc21)S(=O)(=O)c1ccc(C(F)(F)F)cc1`, the GI50 was “inactive”.
In the case of `O=S(=O)(c1ccc(Cl)cc1)N1CCCCC1CCN1c2ccccc2CCc2ccccc21` (stereo not drawn), the GI50 was “inactive”.
With `O=S(=O)(NCCCN1c2ccccc2CCc2ccc(Cl)cc21)C1CCCCC1` the GI50 was “inactive”.
`O=S(=O)(NCCCN1c2ccccc2CCc2ccccc21)C(F)(F)F` was tested, and the GI50 was “inactive”.
`O=S(=O)(NCCCCN1c2ccccc2CCc2ccc(Cl)cc21)c1ccc(OC(F)(F)F)cc1` was tested, and the GI50 was “inactive”.
With `CC(=O)NCCCN1c2ccccc2CCc2ccc(Cl)cc21` the GI50 was “inactive”.

Same assay, conditions: NCI-H1650, 48 h
Molecule `O=S(=O)(NCCCN1c2ccccc2CCc2ccccc21)c1ccc(N2CCOCC2)cn1` has a GI50 greater than 40 µM.
`COc1ccc(S(=O)(=O)NCCCN2c3ccccc3Sc3ccc(Cl)cc32)cc1` was tested, and the GI50 was greater than 40 µM.
`Cn1c(=O)oc2cc(S(=O)(=O)NCCCN3c4ccccc4CCc4ccccc43)ccc21` gave a GI50 greater than 40 µM.
`O=S(=O)(N[C@H]1CCC[C@@H](N2c3ccccc3CCc3ccccc32)C1)c1ccc(OC(F)(F)F)cc1` was tested, and the GI50 was 25 µM.
`CC(CNS(=O)(=O)c1ccc(Cl)cc1)CN1c2ccccc2CCc2ccccc21` (stereo not drawn) was tested, and the GI50 was 23 µM.
Molecule `O=S(=O)(NCCCN1c2ccccc2CCc2ccccc21)c1ccc(OC(F)(F)F)cc1` has a GI50 of 22 µM.
With `O=S(=O)(NCCCN1c2ccccc2CCc2ccc(Cl)cc21)c1ccccc1` the GI50 was 25 µM.
In the case of `O=S(=O)(NC1CCC(=C2c3ccccc3CCc3ccccc32)CC1)c1ccc(Cl)cc1` (stereo not drawn), the GI50 was 20 µM.
Work on `O=S(=O)(NC1CCOC2(C1)c1ccccc1CCc1ccccc12)c1ccc(Cl)cc1` (stereo not drawn) yielded a GI50 greater than 40 µM.
Work on `O=S(=O)(NCCCN1c2ccccc2CCc2ccccc21)c1ccc(Cl)cc1` yielded a GI50 of 20.6 µM.
`CC(CNS(=O)(=O)c1ccc(OC(F)(F)F)cc1)CN1c2ccccc2CCc2ccccc21` (stereo not drawn) gave a GI50 of 20 µM.
For `O=S(=O)(NCCCN1c2ccccc2CCc2ccc(Cl)cc21)c1ccc(F)cc1`, the GI50 was greater than 40 µM.
For `O=S(=O)(NCCCN1c2ccccc2CCc2cccnc21)c1ccc(OC(F)(F)F)cc1`, the GI50 was 22 µM.
Work on `O=S(=O)(NCCN1c2ccccc2CCc2ccc(Cl)cc21)c1ccc(OC(F)(F)F)cc1` yielded a GI50 of 22 µM.
`O=S(=O)(NCCCN1c2ccccc2CCc2cccnc21)c1ccc(Cl)cc1` was tested, and the GI50 was 27 µM.
For `NCCCN1c2ccccc2CCc2ccc(Cl)cc21`, the GI50 was 10 µM.
`O=S(=O)(NC1CCC2(OC1)c1ccccc1CCc1ccccc12)c1ccccc1` (stereo not drawn) gave a GI50 of 22 µM.
With `O=S(=O)(NCCCN1c2ccccc2OCc2cccnc21)c1ccc(Cl)cc1` the GI50 was greater than 40 µM.
In the case of `O=S(=O)(NCCCN1c2ccccc2CCc2ccc(Cl)cc21)c1cnc(Cl)c(Br)c1`, the GI50 was greater than 40 µM.
For `COC(=O)NCCCCN1c2ccccc2Sc2ccc(Cl)cc21`, the GI50 was greater than 40 µM.
`O=S(=O)(NCCNC1c2ccccc2CCc2ccccc21)c1ccc(OC(F)(F)F)cc1` showed a GI50 of 25 µM.
`O=S(=O)(N[C@@H]1CCC[C@@H](N2c3ccccc3CCc3ccccc32)C1)c1ccc(OC(F)(F)F)cc1` showed a GI50 of 18 µM.
For `O=S(=O)(NCCN1c2ccccc2Sc2ccc(Cl)cc21)c1ccc(OC(F)(F)F)cc1`, the GI50 was 25 µM.
Work on `O=S(=O)(NC1CCC2(OC1)c1ccccc1CCc1ccccc12)c1ccc(Cl)cc1` (stereo not drawn) yielded a GI50 of 25 µM.
`CC(=O)NCCCN1c2ccccc2Sc2ccc(Cl)cc21` was tested, and the GI50 was greater than 40 µM.
Molecule `CC(=O)Nc1ncc(S(=O)(=O)NCCCN2c3ccccc3CCc3ccccc32)s1` has a GI50 greater than 40 µM.
With `O=S(=O)(NCCN1c2ccccc2Sc2ccc(Cl)cc21)c1ccc(C(F)(F)F)cc1` the GI50 was 25 µM.
With `CC(=O)Nc1ccc(S(=O)(=O)NCCCN2c3ccccc3CCc3ccc(Cl)cc32)cc1` the GI50 was 15 µM.
For `CN(C)CCCN1c2ccccc2Sc2ccc(Cl)cc21` [CHLORPROMAZINE], the GI50 was 30.3 µM.
`O=S(=O)(NCC/C=C1/c2ccccc2Sc2ccc(Cl)cc21)c1ccc(OC(F)(F)F)cc1` gave a GI50 of 40 µM.
In the case of `O=S(=O)(NC[C@@H](O)CN1c2ccccc2CCc2ccccc21)c1ccc(OC(F)(F)F)cc1`, the GI50 was 18 µM.
Work on `O=S(=O)(N[C@H]1CC[C@@H](N2c3ccccc3CCc3ccccc32)CC1)c1ccc(Cl)cc1` yielded a GI50 of 10 µM.
In the case of `O=S(=O)(NCCNC1c2ccccc2CCc2ccccc21)c1ccc(Cl)cc1`, the GI50 was 26 µM.
Molecule `O=C1COc2ccc(S(=O)(=O)NCCCN3c4ccccc4CCc4ccccc43)cc2N1` has a GI50 of 22 µM.
`O=S(=O)(NC1CCOC2(C1)c1ccccc1CCc1ccccc12)c1ccc(OC(F)(F)F)cc1` (stereo not drawn) gave a GI50 greater than 40 µM.
`O=S(=O)(NCCCN1c2ccccc2CCc2ccc(Cl)cc21)c1cccc2ccccc12` was tested, and the GI50 was greater than 40 µM.
With `O=S(=O)(N[C@H]1CC[C@H](N2c3ccccc3CCc3ccccc32)CC1)c1ccc(Cl)cc1` the GI50 was 15 µM.
Work on `CN(C)C(=O)NCCCN1c2ccccc2CCc2ccc(Cl)cc21` yielded a GI50 greater than 40 µM.
Work on `O=S(=O)(NCCCN1c2ccccc2CCc2ccc(Cl)cc21)c1cc(Cl)c(Cl)s1` yielded a GI50 of 18 µM.
For `O=S(=O)(NCCCN1c2ccccc2CCc2ccccc21)c1ccc(-n2cccn2)cc1`, the GI50 was greater than 40 µM.
In the case of `O=S(=O)(NC1CCC(=C2c3ccccc3CCc3ccccc32)CC1)c1ccc(OC(F)(F)F)cc1` (stereo not drawn), the GI50 was 20 µM.
`O=S(=O)(NCCCN1c2ccccc2CCc2ncccc21)c1ccc(OC(F)(F)F)cc1` gave a GI50 of 27 µM.
`O=S(=O)(NCC/C=C1/c2ccccc2Sc2ccc(Cl)cc21)c1ccc(Cl)cc1` showed a GI50 greater than 40 µM.
For `CN(C)CCC=C1c2ccccc2CCc2ccccc21` [AMITRIPTYLINE], the GI50 was greater than 40 µM.
With `O=S(=O)(NCCN1c2ccccc2CCc2ccc(Cl)cc21)c1ccc(C(F)(F)F)cc1` the GI50 was 16.4 µM.
`O=S(=O)(NCCCN1c2ccccc2Sc2ccc(Cl)cc21)c1ccc(Oc2ccccc2)cc1` gave a GI50 greater than 40 µM.
`O=S(=O)(NC1CCCC(=C2c3ccccc3CCc3ccccc32)C1)c1ccc(OC(F)(F)F)cc1` (stereo not drawn) gave a GI50 of 15 µM.
With `O=S(=O)(NCCC=C1c2ccccc2CCc2ccccc21)c1ccc(F)cc1` the GI50 was 20 µM.
With `O=S(=O)(NCCCN1c2ccccc2Sc2ccc(Cl)cc21)c1ccc(OC(F)(F)F)cc1` the GI50 was greater than 40 µM.
Work on `O=S(=O)(NCCCN1c2ccccc2CCc2ccccc21)c1cnc(Cl)c(Br)c1` yielded a GI50 greater than 40 µM.
Molecule `O=S(=O)(NCCCN1c2ccccc2CCc2ccc(Cl)cc21)c1ccc(Cl)cc1` has a GI50 of 20 µM.
`COc1ccc(S(=O)(=O)NCCCN2c3ccccc3CCc3ccc(Cl)cc32)cc1` was tested, and the GI50 was 24.4 µM.
`NCCCN1c2ccccc2Sc2ccc(Cl)cc21` showed a GI50 of 10 µM.
In the case of `O=S(=O)(NCCC=C1c2ccccc2CCc2ccccc21)c1ccc(Cl)cc1`, the GI50 was 18 µM.
With `O=S(=O)(NCCCN1c2ccccc2CCc2ccc(Cl)cc21)c1ccccc1OC(F)(F)F` the GI50 was 25 µM.
Molecule `O=S(=O)(NC1CCC2(OC1)c1ccccc1CCc1ccccc12)c1ccc(OC(F)(F)F)cc1` (stereo not drawn) has a GI50 of 13 µM.
`O=S(=O)(NCCCN1c2ccccc2CCc2cncnc21)c1ccc(OC(F)(F)F)cc1` gave a GI50 greater than 40 µM.
`O=S(=O)(NCCCN1c2ccccc2CCc2ccccc21)c1ccc(Oc2ccccc2)nc1` showed a GI50 greater than 40 µM.
Work on `O=S(=O)(NCCCN1c2ccccc2OCc2cccnc21)c1ccc(OC(F)(F)F)cc1` yielded a GI50 of 19.1 µM.
Molecule `O=S(=O)(NCCCN1c2ccccc2CCc2ccccc21)c1ccc(C(F)(F)F)cc1` has a GI50 of 14.3 µM.
`N#Cc1ccc(S(=O)(=O)NCCCN2c3ccccc3CCc3ccc(Cl)cc32)cc1` showed a GI50 of 20 µM.
`N#Cc1ccc(S(=O)(=O)NCCCN2c3ccccc3Sc3ccc(Cl)cc32)cc1` gave a GI50 greater than 40 µM.
`O=S(=O)(N[C@H]1CC[C@@H](N2c3ccccc3CCc3ccccc32)CC1)c1ccc(OC(F)(F)F)cc1` gave a GI50 greater than 40 µM.
In the case of `O=S(=O)(NCCC=C1c2ccccc2CCc2ccccc21)c1ccc(OC(F)(F)F)cc1`, the GI50 was 20 µM.
With `Cc1nn(C)c(Cl)c1S(=O)(=O)NCCCN1c2ccccc2CCc2ccccc21` the GI50 was greater than 40 µM.
`O=S(=O)(NC1CCC2(OC1)c1ccccc1CCc1ccccc12)c1ccc(C(F)(F)F)cc1` (stereo not drawn) showed a GI50 of 15 µM.
In the case of `Cc1ccc(S(=O)(=O)NCCCCN2c3ccccc3Sc3ccc(Cl)cc32)cc1`, the GI50 was greater than 40 µM.
`O=S(=O)(NC1CCC2(OC1)c1ccccc1CCc1ccccc12)c1ccc(F)cc1` (stereo not drawn) showed a GI50 of 20 µM.
Work on `CN(C)CCC=C1c2ccccc2COc2ccccc21` [DOXEPIN] yielded a GI50 greater than 40 µM.
